Assay results taken from PubChem BioAssay.
Calls of active or inactive are those of the source.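 How the source made its calls, unless noted: active means viability loss from added drug above about 55%, and viability with drug at most 40%, in both replicates (limit read from the data, passing the limit was not always enough); inconclusive means both conditions met in only one replicate; inactive means neither replicate meets both conditions.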

What was measured:
[1] = reducers of endogenous Her2 protein level, primary screen, SKBR3 breast tumor cells, AlphaScreen, ATP viability (AID 461;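 active means Her2 level under about 52% in both replicate screens, with viability over 70% of control, limit read from the data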;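 on Her2 level: lower value means less Her2 protein in the cells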;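 on viability: percent of carrier control wells set as 100% viability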); conditions: 18-24 h, measured here: SKBR3 viability, ATP luminescence, at 10 µM
[2] = molecular target: Receptor tyrosine-protein kinase erbB-2 (Homo sapiens) (UniProt P04626); assay: as above; conditions: 18-24 h, at 10 µM, stronger effect = lower value
[3] = SK-BR-3 cell growth inhibitors, pilot screen, 24 h, human (AID 572;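 active means viability at or below 10% of carrier control in both of two separate runs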;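 further: compound exposure lasted between 18 and 24 h rather than exactly 24 h; 100% = carrier-treated control wells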); conditions: SK-BR-3 viability, CellTiter-Glo luminescence, at 10 µM, stronger effect = lower value
[4] = HUVEC growth inhibition – cell-based, human, primary screen (AID 575;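 active means viability at or below 30% in both replicate assays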;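 further: 100% = median of untreated cell wells with 0.1% DMSO on each plate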); conditions: HUVEC proliferation, CellTiter-Glo luminescence, 72 h; at 10 µM; stronger effect = lower value
Outline: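 Assay system: Primary human umbilical vein endothelial cells | Quantity: 1250 cells per well | Medium: Supplemented EBM, 2% fetal bovine serum | Detection: CellTiter-Glo luminescence measuring cellular ATP | Read-out: % viability vs DMSO wells | Plate: Collagen-coated 384-well format | Times: 72 h exposure, 37 °C, 5% CO2, 30 min RT equilibration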

[5] = growth inhibitors of H69AR lung tumor, primary screen, human, duplicate replicates (AID 580;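 active means viability at or under a set limit in both replicates, limit being median viability minus 3 SD, cut at about 48% in these data, passing the limit was not always enough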;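 further: 100% = mean luminescence of untreated wells and 0% = no signal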); conditions: H69AR lung tumor cells viability, ATP luminescence, 72 h; at 10 µM; stronger effect = lower value
[6] = reversal of MRP1-mediated doxorubicin resistance, pilot screen, H69AR cells, doxorubicin co-treatment (AID 601); conditions: CellTiter-Glo, 72 h, at 10 µM; for differential viability (reversal): stronger effect = higher value
[7] = 384-well plate pilot, post-Golgi transport modulator project, inhibition of yeast transport mutant growth (AID 636; in the data active means inhibition above about 31%); conditions: absorbance 615 nm, about 18 h, stronger effect = higher value
[8] = growth suppression of yeast trafficking mutant, preliminary HTS, modulators of trafficking downstream of Golgi apparatus project, 1536-format plate, OD 615 nm (AID 637; in the data active means inhibition above about 30%); conditions: yeast transport mutant growth, absorbance 615 nm, 18 h; stronger effect = higher value
[9] = H69AR cells + 2 uM doxorubicin, measured here: viability with 2 uM doxorubicin, stronger effect = lower value
[10] = H69AR cells, compound alone cytotoxicity

Receptor tyrosine-protein kinase erbB-2 (Homo sapiens), sequence (P04626 whole entry, looked up): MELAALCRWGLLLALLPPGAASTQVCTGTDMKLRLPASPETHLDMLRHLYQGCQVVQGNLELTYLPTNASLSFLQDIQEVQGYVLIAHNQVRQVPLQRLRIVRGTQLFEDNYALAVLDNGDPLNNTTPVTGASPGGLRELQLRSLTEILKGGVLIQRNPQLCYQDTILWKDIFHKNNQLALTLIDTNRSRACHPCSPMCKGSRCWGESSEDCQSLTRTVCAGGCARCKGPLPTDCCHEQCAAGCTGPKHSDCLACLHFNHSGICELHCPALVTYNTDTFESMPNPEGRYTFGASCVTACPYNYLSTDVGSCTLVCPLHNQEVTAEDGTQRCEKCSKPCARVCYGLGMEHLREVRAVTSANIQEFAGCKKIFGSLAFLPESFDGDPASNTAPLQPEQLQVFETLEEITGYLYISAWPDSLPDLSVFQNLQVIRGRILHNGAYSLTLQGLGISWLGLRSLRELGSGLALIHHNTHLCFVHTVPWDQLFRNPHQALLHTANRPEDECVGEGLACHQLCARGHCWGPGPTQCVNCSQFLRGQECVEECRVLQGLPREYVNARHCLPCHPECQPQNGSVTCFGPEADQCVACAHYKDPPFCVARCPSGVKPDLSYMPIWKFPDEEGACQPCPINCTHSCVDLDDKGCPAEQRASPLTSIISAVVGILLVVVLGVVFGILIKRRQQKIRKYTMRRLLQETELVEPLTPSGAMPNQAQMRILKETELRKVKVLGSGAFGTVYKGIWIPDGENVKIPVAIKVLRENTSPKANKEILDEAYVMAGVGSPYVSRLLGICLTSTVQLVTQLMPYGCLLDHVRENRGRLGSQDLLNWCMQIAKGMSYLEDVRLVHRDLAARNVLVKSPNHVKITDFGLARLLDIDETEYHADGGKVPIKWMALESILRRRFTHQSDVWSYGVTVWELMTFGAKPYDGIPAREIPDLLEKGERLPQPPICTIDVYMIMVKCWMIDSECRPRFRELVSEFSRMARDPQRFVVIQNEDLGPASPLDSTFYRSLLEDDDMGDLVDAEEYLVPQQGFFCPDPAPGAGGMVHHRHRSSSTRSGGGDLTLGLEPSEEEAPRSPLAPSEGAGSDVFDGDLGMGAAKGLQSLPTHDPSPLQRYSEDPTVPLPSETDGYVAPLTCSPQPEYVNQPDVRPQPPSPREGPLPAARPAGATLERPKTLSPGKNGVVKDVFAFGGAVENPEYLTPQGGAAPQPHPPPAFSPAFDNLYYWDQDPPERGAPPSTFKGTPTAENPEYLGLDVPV

SMILES	viability [1]	Her2 level [2]	viability [3]	viability [4]	viability [5]	differential viability (reversal) ([6]; H69AR cells + 2 uM doxorubicin)	viability [6, 9]	viability [6, 10]	inhibition [7]	inhibition [8]
COc1ccccc1N1CC(O)=C(c2nc3ccccc3c(=O)[nH]2)C1=N	116%	72% (inactive)	116% (inactive)	102% (inactive)	71.7% (inactive)	-13.9% (inactive)	85.7%	71.7%	-4.05% (inactive)	1.59% (inactive)
CCCC(C)c1nnc(NC(=O)C2CCCO2)s1 (stereo not given)	126%	91% (inactive)	126% (inactive)	95.8% (inactive)	93.9% (inactive)	0.895% (inactive)	93%	93.9%	-7.33% (inactive)	-3.06% (inactive)
C[N+]1=C2CCCCCN2C(O)(c2ccccc2)C1 (stereo not given)	97%	85% (inactive)	97% (inactive)	101% (inactive)	96.3% (inactive)	-1.28% (inactive)	97.6%	96.3%	-0.79% (inactive)	1.29% (inactive)
Cc1ccc2[nH]cc(C(=O)CN3CCC4(CC3)OCCO4)c2c1	106%	90% (inactive)	106% (inactive)	104% (inactive)	92.2% (inactive)	1.75% (inactive)	90.5%	92.2%	-4.13% (inactive)	-1.48% (inactive)
CCOc1cc(S(=O)(=O)N2CCC(Cc3ccccc3)CC2)c(OCC)cc1-n1cnnn1	77.5%	102% (inactive)	77.5% (inactive)	90.7% (inactive)	99.7% (inactive)	32.5% (inactive)	67.2%	99.7%	5.95% (inactive)	-1.59% (inactive)
COc1ccc(OC)c(NC(=O)CSc2nc3ccccc3c(=O)n2CCNC(C)=O)c1	118%	108% (inactive)	118% (inactive)	95.4% (inactive)	80.7% (inactive)	64.1% (active)	16.6%	80.7%	-1.58% (inactive)	0.32% (inactive)
COCCOC(=O)c1[nH]c2c(c1C)C(=O)CC(c1ccc(N(C)C)cc1)C2 (stereo not given)	111%	116% (inactive)	111% (inactive)	91.1% (inactive)	83.5% (inactive)	-20.9% (inactive)	104%	83.5%	-6.16% (inactive)	-5.87% (inactive)
CC(Oc1ccccc1)C(=O)NC1CCN(Cc2ccccc2)CC1 (stereo not given)	93%	83% (inactive)	93% (inactive)	90.7% (inactive)	93.5% (inactive)	7.39% (inactive)	86.1%	93.5%	-5.6% (inactive)	3.65% (inactive)
CCN(CC)C(=O)CN(c1cc(Cl)ccc1OC)S(C)(=O)=O	95.5%	89.5% (inactive)	95.5% (inactive)	95.2% (inactive)	102% (inactive)	9.04% (inactive)	93.3%	102%	-1.18% (inactive)	-3.71% (inactive)
CC1CN(C(=O)c2scc3c2OCCO3)CC(C)O1 (stereo not given)	102%	76% (inactive)	102% (inactive)	101% (inactive)	104% (inactive)	12.1% (inactive)	91.9%	104%	-7.3% (inactive)	5.24% (inactive)
O=C(CSc1nc2ccccc2s1)N1CCOCC1	119%	106% (inactive)	119% (inactive)	83.6% (inactive)	90.4% (inactive)	-6.72% (inactive)	97.1%	90.4%	-2.27% (inactive)	-9.03% (inactive)
Cc1cc(N2CCC3(CC2)OCCO3)n2nc(C)c(-c3ccc(Cl)cc3)c2n1	84.5%	84% (inactive)	84.5% (inactive)	71.9% (inactive)	90.9% (inactive)	12.5% (inactive)	78.4%	90.9%	-5.68% (inactive)	2.38% (inactive)
CC(=O)C1=C(C)NC(C)=C(C(C)=O)C1c1cccs1	99%	86% (inactive)	99% (inactive)	84.8% (inactive)	87% (inactive)	5.3% (inactive)	81.7%	87%	-2.08% (inactive)	-4% (inactive)
CC(C)Cn1c(N)c(C(=O)COC(=O)c2cc(-c3ccco3)nc3ccccc23)c(=O)n(C)c1=O	78.5%	80% (inactive)	78.5% (inactive)	66.8% (inactive)	89.3% (inactive)	-1.72% (inactive)	91.1%	89.3%	-4.32% (inactive)	-6.67% (inactive)
O=c1c(F)cn(C2CCCO2)c(=O)n1Cc1c(F)cccc1Cl (stereo not given)	94.5%	94% (inactive)	94.5% (inactive)	92.8% (inactive)	91.1% (inactive)	-2.1% (inactive)	93.2%	91.1%	-0.13% (inactive)	-8.39% (inactive)
O=C(c1ccco1)N1CCN(S(=O)(=O)c2ccc3c(c2)CCN3C(=O)C2CCC2)CC1	81.5%	130% (inactive)	81.5% (inactive)	101% (inactive)	95.6% (inactive)	11.7% (inactive)	83.9%	95.6%	-1.71% (inactive)	-6.5% (inactive)
CN1C(=O)CC(N2CCC(C(N)=O)(N3CCCCC3)CC2)C1=O (stereo not given)	104%	86% (inactive)	104% (inactive)	104% (inactive)	98.9% (inactive)	7.3% (inactive)	91.6%	98.9%	-6.8% (inactive)	5.25% (inactive)
Cc1cccc2sc(NC(=O)Cn3cccc3)nc12	87%	93.5% (inactive)	87% (inactive)	107% (inactive)	89.6% (inactive)	-8.27% (inactive)	97.8%	89.6%	-1.67% (inactive)	-1.83% (inactive)
CCN(CC)S(=O)(=O)c1ccc(NC(=O)CN(c2cccc(F)c2)S(C)(=O)=O)cc1	96%	84.5% (inactive)	96% (inactive)	88.7% (inactive)	92.5% (inactive)	-3.88% (inactive)	96.3%	92.5%	-4.29% (inactive)	-0.33% (inactive)
CCCn1c(=O)c2ccccc2n2c(SCc3cc(=O)n4ccsc4n3)nnc12	79.5%	90.5% (inactive)	79.5% (inactive)	104% (inactive)	82.1% (inactive)	14.6% (inactive)	67.6%	82.1%	-1.18% (inactive)	-12.1% (inactive)
COc1ccc(N(CC(=O)NCCSC(C)(C)C)S(C)(=O)=O)c(OC)c1	91%	97.5% (inactive)	91% (inactive)	106% (inactive)	92.8% (inactive)	-8.27% (inactive)	101%	92.8%	1.04% (inactive)	2.62% (inactive)
O=C(c1ccc(Cl)cc1)N1CCCCC(Sc2nnc(-c3ccc4c(c3)OCO4)o2)C1=O (stereo not given)	118%	76% (inactive)	118% (inactive)	62% (inactive)	88.5% (inactive)	-3.4% (inactive)	91.9%	88.5%	-6.49% (inactive)	5.56% (inactive)
N#C/C(C(=O)N1CCOCC1)=C1/SC(Cc2ccccc2)C(=O)N1c1ccccc1 (stereo not given)	92%	90.5% (inactive)	92% (inactive)	99.4% (inactive)	98.4% (inactive)	-3.21% (inactive)	102%	98.4%	-3.55% (inactive)	-4.91% (inactive)
CCCCn1cnc2c(cnn2-c2ccc(Cl)cc2)c1=O	94.5%	87% (inactive)	94.5% (inactive)	99.4% (inactive)	86.1% (inactive)	-1.77% (inactive)	87.9%	86.1%	-3.55% (inactive)	2.91% (inactive)
O=C(Nc1ccc2c(c1)OCO2)c1cncc(Br)c1	108%	77% (inactive)	108% (inactive)	82% (inactive)	92.6% (inactive)	2.14% (inactive)	90.5%	92.6%	-4.27% (inactive)	5.25% (inactive)
Cn1c(SCc2nnc3n2CCCCC3)nc2ccccc21	103%	98.5% (inactive)	103% (inactive)	98.3% (inactive)	98.2% (inactive)	4.2% (inactive)	94%	98.2%	-6.67% (inactive)	2.54% (inactive)
CC1CCC(C(=O)NC(C(=O)NCCN2CCC(C)CC2)C(C)C)CC1 (stereo not given)	126%	107% (inactive)	126% (inactive)	87.6% (inactive)	81.3% (inactive)	-6.62% (inactive)	87.9%	81.3%	-1.04% (inactive)	13.9% (inactive)
CC(C)(C)NC(=O)Nc1ccccc1C(N)=O	110%	108% (inactive)	110% (inactive)	103% (inactive)	110% (inactive)	7.05% (inactive)	103%	110%	-2.27% (inactive)	-5% (inactive)
CCOc1ccc(OCC)c(NC(=O)CN2CCN(C(=O)c3ccco3)CC2)c1	75%	103% (inactive)	75% (inactive)	82.4% (inactive)	68.8% (inactive)	38.1% (inactive)	30.6%	68.8%	4.81% (inactive)	-7.3% (inactive)
